5 compounds from ChEMBL document CHEMBL2390926, “Identification of novel FLT3 kinase inhibitors” (Eur J Med Chem, 2013) can be followed below.

Active and inactive are the calls of the source. No cut-off for these calls is given here.

Test [1] concerns the target Leukocyte tyrosine kinase receptor (Homo sapiens) (UniProt P29376). Put plainly: Inhibition of LTK (unknown origin) transfected in mouse Ba/F3 cells at 1 uM after 24 hrs. Format: cell-based. The note with it: BaF3. Put shortly: (§1)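 Kinase specificity panel: each Ba/F3 line transformed with one of 24 tyrosine kinases depends on that kinase to grow. Cells were given compound at 1 or 5 µM for 24 h, with DMSO as comparator. Percentage growth was read by ATP-lite luminescence and reported as mean ± SEM.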

For test [2], the target named is T1, Tyrosine-protein kinase receptor TYRO3 (Homo sapiens) (UniProt Q06418).
T1 sequence (whole entry): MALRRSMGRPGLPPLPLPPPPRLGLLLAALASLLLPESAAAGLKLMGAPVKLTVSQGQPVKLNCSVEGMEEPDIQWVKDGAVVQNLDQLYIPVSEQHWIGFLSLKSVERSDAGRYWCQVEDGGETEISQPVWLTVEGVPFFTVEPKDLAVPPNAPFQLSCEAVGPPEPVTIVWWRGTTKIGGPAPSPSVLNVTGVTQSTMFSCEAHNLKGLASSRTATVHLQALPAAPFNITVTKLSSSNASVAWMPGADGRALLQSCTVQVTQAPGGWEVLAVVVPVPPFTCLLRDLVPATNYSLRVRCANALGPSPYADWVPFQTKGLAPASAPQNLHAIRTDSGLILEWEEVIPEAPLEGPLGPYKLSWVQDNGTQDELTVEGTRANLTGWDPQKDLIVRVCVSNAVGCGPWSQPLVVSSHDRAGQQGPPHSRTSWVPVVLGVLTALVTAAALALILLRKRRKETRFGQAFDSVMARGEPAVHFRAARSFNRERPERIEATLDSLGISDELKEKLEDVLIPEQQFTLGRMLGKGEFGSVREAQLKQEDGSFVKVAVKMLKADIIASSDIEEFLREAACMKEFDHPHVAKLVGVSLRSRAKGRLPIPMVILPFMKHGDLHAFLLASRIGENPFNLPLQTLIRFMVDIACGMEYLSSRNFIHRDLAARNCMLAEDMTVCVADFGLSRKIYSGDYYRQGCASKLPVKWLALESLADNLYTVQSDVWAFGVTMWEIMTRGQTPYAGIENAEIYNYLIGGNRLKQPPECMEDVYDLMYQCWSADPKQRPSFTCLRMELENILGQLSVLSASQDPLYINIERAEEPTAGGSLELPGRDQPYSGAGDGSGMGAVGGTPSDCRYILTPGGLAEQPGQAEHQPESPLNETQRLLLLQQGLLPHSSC
Description: Inhibition of TYRO3 (unknown origin) transfected in mouse Ba/F3 cells at 1 uM after 24 hrs. Format: cell-based. The note with it: BaF3.

For test [3], the target named is NT-3 growth factor receptor (Homo sapiens) (UniProt Q16288). Description: Inhibition of NTRK3 (unknown origin) transfected in mouse Ba/F3 cells at 1 uM after 24 hrs. Format: cell-based. The note with it: BaF3.
Sequence of NT-3 growth factor receptor (Homo sapiens) (Q16288 32-839 limits assumed): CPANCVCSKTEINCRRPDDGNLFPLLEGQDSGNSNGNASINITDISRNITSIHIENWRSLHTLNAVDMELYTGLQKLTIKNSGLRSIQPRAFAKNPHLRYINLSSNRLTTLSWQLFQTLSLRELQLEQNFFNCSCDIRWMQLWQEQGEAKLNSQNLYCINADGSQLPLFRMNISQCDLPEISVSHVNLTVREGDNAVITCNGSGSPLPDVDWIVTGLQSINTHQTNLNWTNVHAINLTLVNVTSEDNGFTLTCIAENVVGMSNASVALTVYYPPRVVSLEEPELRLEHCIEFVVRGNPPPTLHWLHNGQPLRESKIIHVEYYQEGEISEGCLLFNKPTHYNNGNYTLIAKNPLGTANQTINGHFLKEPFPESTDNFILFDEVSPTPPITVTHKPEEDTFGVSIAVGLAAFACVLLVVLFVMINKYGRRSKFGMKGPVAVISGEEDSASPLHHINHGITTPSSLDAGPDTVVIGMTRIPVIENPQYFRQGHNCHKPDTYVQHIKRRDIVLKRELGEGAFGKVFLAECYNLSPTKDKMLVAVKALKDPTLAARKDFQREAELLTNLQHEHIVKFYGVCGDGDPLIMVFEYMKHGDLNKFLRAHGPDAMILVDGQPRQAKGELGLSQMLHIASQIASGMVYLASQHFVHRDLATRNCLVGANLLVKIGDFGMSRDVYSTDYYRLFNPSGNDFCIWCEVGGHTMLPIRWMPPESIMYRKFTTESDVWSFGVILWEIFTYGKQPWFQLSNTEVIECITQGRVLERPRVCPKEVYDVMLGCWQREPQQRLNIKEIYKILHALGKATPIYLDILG
The target in test [4] is T2, Ephrin type-A receptor 8 (Homo sapiens) (UniProt P29322).
T2 sequence (whole entry): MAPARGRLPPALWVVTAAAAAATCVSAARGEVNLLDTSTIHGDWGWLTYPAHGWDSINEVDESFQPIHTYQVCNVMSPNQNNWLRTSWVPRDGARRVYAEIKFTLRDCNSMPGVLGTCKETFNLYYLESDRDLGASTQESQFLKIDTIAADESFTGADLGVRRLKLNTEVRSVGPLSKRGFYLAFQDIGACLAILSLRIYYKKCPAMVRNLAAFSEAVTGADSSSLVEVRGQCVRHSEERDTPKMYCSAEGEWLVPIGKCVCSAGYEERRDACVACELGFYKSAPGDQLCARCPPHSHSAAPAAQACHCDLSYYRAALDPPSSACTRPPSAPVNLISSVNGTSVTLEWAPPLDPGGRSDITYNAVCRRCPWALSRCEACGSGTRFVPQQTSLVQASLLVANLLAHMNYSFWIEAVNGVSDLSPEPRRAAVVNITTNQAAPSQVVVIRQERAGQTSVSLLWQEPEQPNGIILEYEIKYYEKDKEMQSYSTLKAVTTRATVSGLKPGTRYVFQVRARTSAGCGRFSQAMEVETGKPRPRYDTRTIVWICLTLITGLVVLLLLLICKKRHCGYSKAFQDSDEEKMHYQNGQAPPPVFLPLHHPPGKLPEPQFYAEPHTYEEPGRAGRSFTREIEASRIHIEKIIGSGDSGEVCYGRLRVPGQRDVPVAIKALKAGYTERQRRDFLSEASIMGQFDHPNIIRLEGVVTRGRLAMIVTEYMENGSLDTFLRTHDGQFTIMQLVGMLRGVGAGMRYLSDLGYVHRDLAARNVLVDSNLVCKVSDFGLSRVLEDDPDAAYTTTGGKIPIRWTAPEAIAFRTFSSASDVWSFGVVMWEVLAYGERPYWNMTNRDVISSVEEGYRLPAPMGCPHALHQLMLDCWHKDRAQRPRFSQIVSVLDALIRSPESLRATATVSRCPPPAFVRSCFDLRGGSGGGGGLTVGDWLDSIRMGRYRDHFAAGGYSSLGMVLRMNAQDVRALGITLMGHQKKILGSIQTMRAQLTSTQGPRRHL
Description: Inhibition of EPHA8 (unknown origin) transfected in mouse Ba/F3 cells at 1 uM after 24 hrs. Format: cell-based. The note with it: BaF3. The method, boiled down: as §1

Another test concerns EOL1. Description: Cytotoxicity against human EOL-1 cells after 72 hrs by plate reader analysis. Format: functional, cell-based. The note with it: EOL1, 72 h.
The target of test [5] is Ephrin type-A receptor 2 (Homo sapiens) (UniProt P29317). Put plainly: Inhibition of EPHA2 (unknown origin) transfected in mouse Ba/F3 cells at 1 uM after 24 hrs. The note with it: BaF3. Format: cell-based. Put shortly:
as §1

Test [6] has as its target T3, Non-receptor tyrosine-protein kinase TNK1 (Homo sapiens) (UniProt Q13470).
T3 sequence (whole entry): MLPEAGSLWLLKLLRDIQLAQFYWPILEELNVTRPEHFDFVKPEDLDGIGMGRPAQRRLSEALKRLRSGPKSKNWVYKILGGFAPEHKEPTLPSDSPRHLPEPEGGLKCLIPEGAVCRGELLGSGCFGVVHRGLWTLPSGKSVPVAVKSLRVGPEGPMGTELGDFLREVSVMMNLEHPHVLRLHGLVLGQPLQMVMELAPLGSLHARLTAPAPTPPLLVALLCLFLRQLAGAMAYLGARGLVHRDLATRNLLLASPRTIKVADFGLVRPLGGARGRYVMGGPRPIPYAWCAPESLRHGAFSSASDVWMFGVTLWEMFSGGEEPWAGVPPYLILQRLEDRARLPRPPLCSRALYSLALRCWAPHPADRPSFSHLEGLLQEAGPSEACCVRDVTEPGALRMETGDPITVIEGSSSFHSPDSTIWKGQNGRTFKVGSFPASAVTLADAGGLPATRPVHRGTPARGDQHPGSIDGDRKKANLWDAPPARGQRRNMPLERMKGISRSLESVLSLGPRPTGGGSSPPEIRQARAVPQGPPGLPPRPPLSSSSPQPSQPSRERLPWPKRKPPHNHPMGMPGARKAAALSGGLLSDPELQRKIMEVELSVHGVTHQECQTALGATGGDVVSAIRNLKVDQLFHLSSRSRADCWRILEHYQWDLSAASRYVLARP
Put plainly: Inhibition of TNK1 (unknown origin) transfected in mouse Ba/F3 cells at 1 uM after 24 hrs. Format: cell-based. The note with it: BaF3.

Sequence of Leukocyte tyrosine kinase receptor (Homo sapiens) (P29376 whole entry): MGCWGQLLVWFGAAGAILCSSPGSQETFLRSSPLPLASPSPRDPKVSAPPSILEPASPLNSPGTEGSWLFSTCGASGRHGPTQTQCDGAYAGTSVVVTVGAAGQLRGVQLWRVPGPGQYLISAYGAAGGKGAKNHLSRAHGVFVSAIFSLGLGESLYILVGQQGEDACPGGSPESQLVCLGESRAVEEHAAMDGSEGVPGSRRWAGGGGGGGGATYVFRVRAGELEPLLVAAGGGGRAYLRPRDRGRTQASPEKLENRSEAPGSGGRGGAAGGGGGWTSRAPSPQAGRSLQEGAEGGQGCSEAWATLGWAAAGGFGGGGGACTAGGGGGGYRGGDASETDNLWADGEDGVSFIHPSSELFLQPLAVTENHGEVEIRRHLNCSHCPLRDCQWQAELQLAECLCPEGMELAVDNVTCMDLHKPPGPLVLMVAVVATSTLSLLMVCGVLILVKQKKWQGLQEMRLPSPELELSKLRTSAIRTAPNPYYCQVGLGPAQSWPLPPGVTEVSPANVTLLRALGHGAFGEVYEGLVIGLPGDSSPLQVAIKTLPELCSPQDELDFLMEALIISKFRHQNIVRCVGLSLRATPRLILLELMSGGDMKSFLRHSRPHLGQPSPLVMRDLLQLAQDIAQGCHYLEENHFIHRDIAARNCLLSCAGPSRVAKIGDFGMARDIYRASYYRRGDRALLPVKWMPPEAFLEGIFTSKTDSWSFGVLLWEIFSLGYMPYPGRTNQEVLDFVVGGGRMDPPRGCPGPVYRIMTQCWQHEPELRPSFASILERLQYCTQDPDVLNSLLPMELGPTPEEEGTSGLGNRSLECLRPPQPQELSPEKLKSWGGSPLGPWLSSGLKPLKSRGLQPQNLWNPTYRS
Sequence of Ephrin type-A receptor 2 (Homo sapiens) (P29317 whole entry): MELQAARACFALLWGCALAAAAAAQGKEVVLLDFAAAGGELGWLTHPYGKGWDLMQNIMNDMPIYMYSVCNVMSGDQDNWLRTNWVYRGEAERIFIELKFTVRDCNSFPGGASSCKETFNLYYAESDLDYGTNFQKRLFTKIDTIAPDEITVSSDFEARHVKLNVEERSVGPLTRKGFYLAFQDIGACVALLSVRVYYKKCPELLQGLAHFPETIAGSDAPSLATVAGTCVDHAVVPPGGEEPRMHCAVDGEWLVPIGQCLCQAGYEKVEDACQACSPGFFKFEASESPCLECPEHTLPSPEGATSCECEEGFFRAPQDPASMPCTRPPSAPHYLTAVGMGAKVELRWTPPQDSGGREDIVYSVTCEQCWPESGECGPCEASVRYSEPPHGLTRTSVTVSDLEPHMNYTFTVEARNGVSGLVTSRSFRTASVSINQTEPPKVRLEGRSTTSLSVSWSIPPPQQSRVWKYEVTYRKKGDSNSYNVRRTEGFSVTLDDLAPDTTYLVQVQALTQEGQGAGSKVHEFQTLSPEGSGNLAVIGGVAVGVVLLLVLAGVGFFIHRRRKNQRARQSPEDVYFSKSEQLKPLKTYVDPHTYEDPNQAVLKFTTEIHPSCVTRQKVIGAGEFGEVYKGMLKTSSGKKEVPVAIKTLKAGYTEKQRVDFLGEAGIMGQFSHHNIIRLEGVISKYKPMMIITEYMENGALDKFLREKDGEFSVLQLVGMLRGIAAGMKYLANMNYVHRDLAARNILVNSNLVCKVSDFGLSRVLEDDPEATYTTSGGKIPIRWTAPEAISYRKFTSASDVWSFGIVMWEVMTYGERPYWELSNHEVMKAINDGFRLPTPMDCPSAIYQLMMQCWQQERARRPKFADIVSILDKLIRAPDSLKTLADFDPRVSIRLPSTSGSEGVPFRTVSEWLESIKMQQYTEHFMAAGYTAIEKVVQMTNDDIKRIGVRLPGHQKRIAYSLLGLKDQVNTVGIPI

Usually EC50 stands for the concentration needed to bring the measured effect to its halfway point. Higher therefore signals weaker potency. In the case of `Cc1cccc(C(=O)Nc2cc(-c3ccc(F)cc3)n[nH]2)c1`, the inhibition entry in test [1], in test [2], in test [3], in test [4], in test [5] and in test [6] was “inactive” each time. The compound further had an EC50 with EOL1 of 202 nM.

For the compound `Cc1ccc(-c2cc(NC(=O)c3ccc(F)cc3)[nH]n2)cc1`, the inhibition result in test [1], in test [2], in test [3], in test [4], in test [5] and in test [6] was “inactive” in each case. Further, a half-maximal effect with EOL1 (EC50) was put at 502 nM.

Regarding `Cc1ccc(-n2cnc3cc(Nc4nnc(C)c5ccccc45)ccc32)cc1`, the 50% effective concentration (EC50) in the test with EOL1 is 889 nM.

In the case of `Fc1ccc(-c2n[nH]cc2-c2ccncc2)cc1Cl`, in the test with EOL1, the EC50 was determined as 382 nM.

In the case of `COc1ccc(C(=O)Nc2cc(-c3ccccc3)[nH]n2)cc1`, the inhibition entry in test [1], in test [2], in test [3], in test [4], in test [5] and in test [6] was “inactive” in each case. This compound also registered a half-maximal effective concentration (EC50) with EOL1 of 66 nM.
